A selection: hits, their analogues and other compounds. The true share with any hit is near 3.8%.
MPTP inh = permeability transition pore inhibition; isolated mouse mitochondria, Ca2+ swelling absorbance, 30 min; inhibition, % at 10 µM; hit rate 1.4% among 360,000;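 active = inhibition of 50% or more, scaled per plate between neutral and stimulator controls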;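 also: 0% = DMSO wells given calcium and 100% = 1 mM EGTA wells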
OX1R antag-1 = antagonists of human orexin 1 receptor (OX1R); hit rate 1.8% among 330,000; OX1R-expressing cells, FRET antagonist read-out; O43613; inhibition, % at 6.6 µM; in the data active = inhibition mostly above about 38%, no sharp cut-off; inactive = mostly below about 40%;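 also: 0% = agonist challenge alone and 100% = reference antagonist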
Target sequence (O43613 whole entry, looked up): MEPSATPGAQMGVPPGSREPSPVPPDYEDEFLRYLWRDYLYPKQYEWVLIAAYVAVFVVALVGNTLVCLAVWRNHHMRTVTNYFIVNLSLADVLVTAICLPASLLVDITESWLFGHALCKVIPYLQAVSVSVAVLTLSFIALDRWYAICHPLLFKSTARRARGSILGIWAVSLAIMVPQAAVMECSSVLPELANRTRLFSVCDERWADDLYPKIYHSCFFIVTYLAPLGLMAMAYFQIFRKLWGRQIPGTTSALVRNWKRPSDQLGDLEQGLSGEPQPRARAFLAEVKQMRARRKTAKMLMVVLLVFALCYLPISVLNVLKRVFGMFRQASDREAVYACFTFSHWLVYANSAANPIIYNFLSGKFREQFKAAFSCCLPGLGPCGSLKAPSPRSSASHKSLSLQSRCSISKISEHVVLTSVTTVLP
CHO parental Ca = counter-screen for OX1R antagonists: effect in parental CHO cells; parental CHO-K1, ATP-induced calcium, Fluo-8 fluorescence; inhibition, % at 5.6 µM; hit rate 0.63% among 330,000;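 active = inhibition above that plate's mean sample inhibition plus 3 SD, cut at about 26% in these data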;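 also: 0% = ATP-challenged DMSO wells and 100% = DMSO wells without ATP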
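test system = CHO parental line | reagent = ATP stimulus | measured by = intracellular calcium via Fluo-8 no-wash fluorescent dye | control set = ATP and no-ATP DMSO wells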
GPR7 antagonist = blocks human GPR7 receptor signaling; P48145; GPR7-expressing cells, fluorescence antagonist assay; inhibition, % at 4.4 µM; hit rate 1.1% among 290,000; in the data active = inhibition above about 16%, passing the limit was not always enough;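 also: cells stimulated with the agonist NPW; 0% = agonist with vehicle and 100% = vehicle without agonist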
OX1R antag-2 = blocks the human orexin 1 receptor; O43613; CHO/OX1R cells, Fluo-8 calcium fluorescence, orexin A; inhibition, % at 5 µM; hit rate 0.43% among 330,000;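 active = inhibition above its plate's threshold, mean inhibition of all tested compounds on the plate plus 3 SD, cut at about 37% in these data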;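 also: 0% = orexin A challenge wells and 100% = SB-334867-A antagonist wells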
OX1R HTRF confirm = OX1R (human) antagonism, HTRF confirmed. OX1R-expressing cells, HTRF antagonist assay. shares compounds with OX1R antag-1. hit rate 49% among 1,800. inhibition, % at 6.6 µM. AID 492964; in the data active = inhibition above about 55%;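 also: CHO cells expressing OX1R stimulated with orexin A at about EC80; 0% = agonist challenge alone and 100% = reference antagonist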
CHO-K1 HTRF = counter-screen for OX1R antagonists: effect in parental CHO-K1 cells | shares compounds with OX1R antag-1 | HTRF counterscreen | inhibition, % at 6.6 µM | hit rate 48% among 1,800 | AID 493232; in the data active = inhibition above about 17%;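 also: 0% = agonist challenge with vehicle and 100% = vehicle alone without agonist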
* = called active by the depositor; . = no result shown.

SMILES | MPTP inh | OX1R antag-1 | CHO parental Ca | GPR7 antagonist | OX1R antag-2 | OX1R HTRF confirm | CHO-K1 HTRF
Cc1cc(N=Nc2ccccc2)cc(C)c1NC(=O)C(F)(F)F | 2 | . | . | . | . | . | .
COc1cc(C(O)c2nc(-c3cccc(C(C)C)c3)cs2)ccc1F (configuration not stated) | 4 | . | . | . | . | . | .
O=C(CSc1n[nH]c(-c2ccccc2)n1)NC(=O)NCc1ccco1 | 0 | 82* | -10 | -2 | -13 | 47 | 4
COC(=O)Cc1cc(OC)c(OC)cc1S(=O)(=O)N(C)C | -2 | 15 | -14 | -12 | -19 | . | .
Cc1cccn2c(=O)c3cc(C(=O)NC(C)C)c(=N)n(Cc4ccncc4)c3nc12 | -1 | 84* | -14 | -14 | -27 | 50 | 57*
O=C(CCc1c[nH]c2ccccc12)NC(Cc1ccccc1)C(=O)O (configuration not stated) | -1 | 2 | -1 | 12 | -17 | . | .
Cc1cc(C)cc(Nc2c(F)c(F)c(F)c(F)c2C(=O)O)c1 | 1 | 50 | -15 | -7 | -14 | . | .
O=C(CSc1nccc(-c2cccs2)n1)Nc1ccc(F)c(Cl)c1 | -4 | 26 | -15 | -5 | -23 | . | .
Cc1nc(NC(=O)/C=C/c2ccccc2)sc1C(=O)Nc1ccc(Cl)cc1 | -3 | 24 | -6 | -9 | -1 | . | .
N#C/C(=C\c1ccc([N+](=O)[O-])cc1)c1ccccn1 | 3 | 121* | -14 | -10 | -7 | 53 | 51*
N=c1c2ccccc2nc2n1CCCCCCCCCCC2 | 43 | 9 | -3 | . | -26 | . | .
Nc1nc(SCC(=O)Nc2cccc(S(=O)(=O)N3CCCCCC3)c2)n[nH]1 | 3 | 89* | -1 | -2 | -12 | 15 | 4
CN1C=CC=C/C1=C1/SC(=S)N(Cc2ccccc2)C1=O | 0 | 25 | 0 | 10 | 3 | . | .
Cc1cccc2cc(C3CC(c4ccco4)=NN3S(=O)(=O)c3ccccc3)c(Cl)nc12 (configuration not stated) | 1 | 12 | -23 | -17 | -34 | . | .
CC(=O)Oc1c(-c2ccc(Br)o2)oc2ccccc2c1=O | 3 | 83* | -1 | 9 | 24 | 84* | 3
COc1cccc(N=C2NC(=O)/C(=C/c3cc([N+](=O)[O-])ccc3O)S2)c1 | 0 | -7 | 12 | -1 | 16 | . | .
CC1CCN(CCNC(=O)CN(C)S(=O)(=O)c2cccc3nsnc23)CC1 | 0 | 149* | 14 | -2 | -8 | 22 | 29*
COc1ccccc1NS(=O)(=O)c1cc(NC(=O)Nc2ccccc2)ccc1N1CCCCC1 | 30 | 14 | -5 | -16 | -2 | . | .
c1ccc(CCN2CCN(c3ncnc4c3cnn4-c3ccccc3)CC2)cc1 | 2 | 12 | -16 | -14 | -21 | . | .
Cc1ccc(NC(=O)CSc2nnc(-c3ccco3)o2)cc1 | 7 | 99* | -3 | 2 | -13 | 8 | 6
COC(=O)c1c(NC(=O)COc2ccc(Cl)cc2)sc2c1CC(C)(C)NC2(C)C | 2 | 22 | 0 | 9 | -10 | . | .
CCC(=O)N1CCc2cc(-c3csc(NC(=O)c4ccco4)n3)ccc21 | -2 | 94* | -9 | -2 | 22 | 66* | 9
COc1cccc(NC(=O)CSc2nnc3ccc(-c4ccccn4)nn23)c1 | -2 | . | . | . | . | . | .
O=C(COC(=O)c1cc(-c2ccncc2)nc2ccccc12)Nc1ccc2c(c1)OCO2 | . | 152* | 1 | 0 | -1 | 35 | 24*
O=C(Nc1ccc(F)cc1)c1cnc(-c2ccccc2)nc1-c1ccccc1 | 27 | 9 | -25 | -2 | -19 | . | .
SMILES | MPTP inh | OX1R antag-1 | CHO parental Ca | GPR7 antagonist | OX1R antag-2 | OX1R HTRF confirm | CHO-K1 HTRF
CC(=O)N(C(C)=O)N1C(=O)c2cccc3c(N4CCOCC4)ccc(c23)C1=O | -1 | 119* | 7 | -6 | -6 | 34 | 40*
CCC(=O)Nc1ccc2oc(-c3ccccc3Br)nc2c1 | 2 | 84* | 5 | 6 | 23 | 51 | 0
Cc1cccc(/C=C2/Sc3ccc(C(=O)NCCN4CCCC4)cc3NC2=O)c1 | 0 | -2 | -25 | 8 | -25 | . | .
Cc1ccc(S(=O)(=O)NCC2CCC(C(=O)NCCCN3CCOCC3)CC2)cc1 (configuration not stated) | -3 | 8 | -2 | -12 | 1 | . | .
O=C(CSc1nc2ccccc2c2nc3ccccc3n12)NCc1ccco1 | 0 | 81* | -17 | -9 | -4 | 62* | 5
CCn1c(=O)c(C(C)=O)nc2ccccc21 | -1 | 100* | -17 | -7 | -9 | 31 | 5
COc1ccc(OCC(=O)N2CCC(n3nccc3NC(=O)C3CC3)CC2)cc1 | -1 | 16 | -15 | 1 | -6 | . | .
CNS(=O)(=O)c1cc2c3c(cccc3c1)C(=O)NC2=O | 0 | 130* | -4 | -6 | -2 | 51 | 78*
O=C(NC(=S)Nc1nc(-c2ccccc2)cs1)c1ccco1 | 4 | 79* | -7 | -3 | -10 | 63* | 7
O=C(Nc1ccccc1)[C@@H]1CC=C[C@@H]2CCN(Cc3ccccc3)C(=O)[C@@H]21 | 0 | 83* | -14 | . | 28 | 86* | 4
CS(=O)(=O)N1CCC(C(=O)NCc2ccc(Cl)cc2Cl)CC1 | 2 | 18 | 2 | -20 | -13 | . | .
CCC1CCCCN1S(=O)(=O)c1ccc(C(=O)Nc2nnc(C3CC3)o2)cc1 (configuration not stated) | -4 | 21 | -17 | -1 | -28 | . | .
CSc1nc2ccc(NC(=O)c3cc4ccccc4o3)cc2s1 | 10 | 84* | -14 | -13 | 9 | 91* | 13
CCOc1ccc(/C=C2\SC(=S)N(NS(=O)(=O)c3ccccc3)C2=O)cc1OC | 7 | 78* | 2 | -2 | -6 | 43 | 24*
CC(=O)Nc1ccc2oc(-c3ccccc3Br)nc2c1 | 2 | 78* | -10 | 1 | 3 | 42 | 0
COc1cc(CNCCSc2nnnn2C)cc(Br)c1OCc1ccccc1F | 6 | 95* | -12 | 7 | -17 | 16 | 9
CCN(CC)C(=O)CN(C)S(=O)(=O)c1cccc2nsnc12 | 0 | 114* | -1 | -1 | -20 | 40 | 38*
CCn1c(=O)n(CC(=O)Nc2ccc(F)cc2)c(=O)c2ccccc21 | -1 | 8 | -7 | -16 | -21 | . | .
CCOCCCNc1nc2nc3ccc(C)cn3c(=O)c2cc1C(=O)NCC1CCCO1 (configuration not stated) | -2 | 112* | 11 | 4 | -9 | 44 | 78*
O=C1CCCC(O)=C1N=Nc1ccc(C(=O)O)cc1 | 3 | 86* | -4 | -8 | 6 | 72* | 64*
C=CCNC(=O)c1ccc2c(c1)S(=O)(=O)c1ccccc1C2=O | 2 | 126* | -12 | . | -23 | 58* | 58*
CCN1C(=O)C(=Cc2cccc(OC)c2Oc2ccc([N+](=O)[O-])cc2[N+](=O)[O-])SC1=S | 0 | 21 | -19 | -12 | -15 | . | .

Screens deposited in PubChem by several laboratories.
